From ChEMBL document CHEMBL1123251, “N-(cyanomethyl)- and N-(2-methoxy-1-cyanoethyl)anthracyclines and related carboxyl derivatives” (J Med Chem, 1986)

Legend:
L1210 [1] = assay: Compound was evaluated for the 50% inhibition of the incorporation of [3H]uridine in the RNA (inhibition of synthesis in leukemia L1210 cells); conditions: Mus musculus, read-out: ED50 (the source's name)
[2] = Compound was evaluated for the change in Tm of isolated helical DNA in solution.; assay type: ADME
Outline: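 Thermal denaturation of calf thymus DNA (5.2×10⁻⁵ M, P) with drug at 5.2×10⁻⁶ M in 0.01 M phosphate buffer pH 7, 10⁻⁵ M EDTA, 5% Me2SO. ΔTm = Tm(DNA–drug complex) − Tm(DNA).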

P388 [3] = assay: Compound was evaluated for the antitumor efficacy at optimal dose 0.012 mg/kg against leukemia P388 in mice on day 1,; assay type: functional, Mus musculus
[4] = Percent recovery of compound at pH 4; assay type: ADME
Outline: (§1)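 Drug stock in CH₃CN or EtOH was diluted 1:1 with citrate buffer (pH 4) or phosphate buffer (pH 7) and held at 23 °C for 22 h. Remaining drug was measured by reversed-phase C18 (5 μm) HPLC, eluting with 0.1 N NaH₂PO₄–CH₃CN (70:30 or 66:34, depending on compound). Result is reported as % recovery.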

[5] = Percent recovery of compound at pH 7; assay type: ADME
Outline: as §1

P388/ADR = assay: Compound was evaluated for the growth inhibition of P388/ADR cells.; assay type: functional, cell-based; conditions: Mus musculus
Outline: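 P388/ADR, a P388 subline selected for anthracycline resistance, grown in culture and exposed to drug for 48 h. IC50 (μM) was taken for growth inhibition. Resistance index = IC50 in P388/ADR ÷ IC50 in parent P388/S cells.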

L1210 [6] = assay: Compound was evaluated for the 50% inhibition of the incorporation of [3H]- thymidine in the DNA (inhibition of synthesis in leukemia L1210 cells); assay type: functional; conditions: Mus musculus, read-out: ED50 (the source's name)
[7] = Percent recovery of compound at pH 2; assay type: ADME
Outline: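 Drug stocks in CH3CN or EtOH were diluted 1:1 with phosphate buffer (pH 7), citrate buffer (pH 4) or 0.1 N HCl–KCl (pH 2). Solutions were held at 23 °C for 22 h, then aliquots were analysed by reversed-phase C18 HPLC eluted with 0.1 N NaH2PO4–CH3CN. Percent of drug recovered was reported.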

[8] = Partition coefficient in octanol-phosphate buffer at pH 7.4
P388/S [9] = assay: (§2) Compound was evaluated for the growth inhibition of P388/s cells.; assay type: functional, cell-based; conditions: Mus musculus
Outline: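 Cultured P388 cells were exposed to drug for 48 h and the IC50 for growth inhibition determined.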

P388 [10] = assay: Compound was evaluated for the antitumor efficacy at optimal dose 8.0 mg/kg against leukemia P388 in mice on day q4d 5, 9, 13.,; assay type: functional, Mus musculus
P388 [11] = assay: Compound was evaluated for the antitumor efficacy at optimal dose 3.1 mg/kg against leukemia P388 in mice on day 1,; assay type: functional, Mus musculus
P388/S [12] = assay: as §2; assay type: functional, cell-based; conditions: Mus musculus; remark: listed apart in the source
Outline: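 Growth inhibition of P388/S cells (the standard screening P388 line) in culture after 48-h drug exposure; IC50 reported in μM.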

P388 [13] = assay: Compound was evaluated for the antitumor efficacy at optimal dose 7.5 mg/kg against leukemia P388 in mice on day 1,; assay type: functional, Mus musculus

SMILES	EC50 (L1210 [1]) [µM]	Change in Tm [2]	EC50 (L1210 [6]) [µM]	IC50 (P388/S [12]) [µM]	T/C (P388 [3]) [%]	Recovery [4] [%]	Recovery [5] [%]	IC50 (P388/ADR) [µM]	Recovery [7] [%]	logD [8]	IC50 (P388/S [9]) [µM]	T/C (P388 [10]) [%]	T/C (P388 [11]) [%]	T/C (P388 [13]) [%]
COc1cccc2c1C(=O)c1c(O)c3c(c(O)c1C2=O)C[C@@](O)(C(=O)CO)C[C@@H]3OC1CC(N2CCOCC2C#N)C(O)C(C)O1 (stereo not given in full)	0.00053	8.7	0.003		262	54	74	0.0003	10					
COc1cccc2c1C(=O)c1c(O)c3c(c(O)c1C2=O)C[C@@](O)(C(C)=O)C[C@@H]3OC1CC(NCC(=O)O)C(O)C(C)O1 (stereo not given in full)	100	2.2	> 100							0.43				
COCC(C#N)NC1CC(O[C@H]2C[C@](O)(C(=O)CO)Cc3c(O)c4c(c(O)c32)C(=O)c2c(OC)cccc2C4=O)OC(C)C1O (stereo not given in full)	0.4	12.5	0.8			29	28		58	0.92	0.037			
COCC(C#N)NC1CC(O[C@H]2C[C@](O)(C(C)=O)Cc3c(O)c4c(c(O)c32)C(=O)c2c(OC)cccc2C4=O)OC(C)C1O (stereo not given in full)	0.51	9.4	0.51							2.64				
COc1cccc2c1C(=O)c1c(O)c3c(c(O)c1C2=O)C[C@@](O)(C(C)=O)C[C@@H]3OC1CC(NCC#N)C(O)C(C)O1 (stereo not given in full)	0.82	11.7	1.8							2.28				
COc1cccc2c1C(=O)c1c(O)c3c(c(O)c1C2=O)C[C@@](O)(C(=O)CO)C[C@@H]3OC1CC(NCC#N)C(O)C(C)O1 (stereo not given in full)	0.29	13.9	1.2			86	82		92	1.2	0.028	148	184	
COc1cccc2c1C(=O)c1c(O)c3c(c(O)c1C2=O)C[C@@](O)(C(C)=O)C[C@@H]3O[C@H]1C[C@H](N)[C@H](O)[C@H](C)O1 [DAUNORUBICIN]	0.33	10.5	0.66											

Continued, in another order:

EC50 (L1210 [1]) [µM]	Change in Tm [2]	EC50 (L1210 [6]) [µM]	IC50 (P388/S [12]) [µM]	SMILES	T/C (P388 [3]) [%]	Recovery [4] [%]	Recovery [5] [%]	IC50 (P388/ADR) [µM]	Recovery [7] [%]	logD [8]	IC50 (P388/S [9]) [µM]	T/C (P388 [10]) [%]	T/C (P388 [11]) [%]	T/C (P388 [13]) [%]
11	0	13		CCOC(=O)CNC1CC(O[C@H]2C[C@](O)(C(C)=O)Cc3c(O)c4c(c(O)c32)C(=O)c2c(OC)cccc2C4=O)OC(C)C1O (stereo not given in full)										
0.37	8.4	1.3		CCOC(=O)CCCNC1CC(O[C@H]2C[C@](O)(C(C)=O)Cc3c(O)c4c(c(O)c32)C(=O)c2c(OC)cccc2C4=O)OC(C)C1O (stereo not given in full)						2.04				
5.3	2.2	14		COc1cccc2c1C(=O)c1c(O)c3c(c(O)c1C2=O)C[C@@](O)(C(C)=O)C[C@@H]3OC1CC(N(CC#N)CC(=O)[O-])C(O)C(C)O1.[Na+] (stereo not given in full)						0.03				
1.7	3.5	7.5		COc1cccc2c1C(=O)c1c(O)c3c(c(O)c1C2=O)C[C@@](O)(C(C)=O)C[C@@H]3OC1CC(NCC(N)=O)C(O)C(C)O1 (stereo not given in full)						1.65				
3.5		7		CCOC(=O)CN(CC#N)C1CC(O[C@H]2C[C@](O)(C(C)=O)Cc3c(O)c4c(c(O)c32)C(=O)c2c(OC)cccc2C4=O)OC(C)C1O (stereo not given in full)										
0.58	12.8	1.6	0.068	COc1cccc2c1C(=O)c1c(O)c3c(c(O)c1C2=O)C[C@@](O)(C(=O)CO)C[C@@H]3O[C@H]1C[C@H](N)[C@H](O)[C@H](C)O1 [DOXORUBICIN]				8.2				160		252
